{"source": "PubChem BioAssay AID463104", "about": "(Sanford-Burnham Center for Chemical Genomics, 2010)", "note": "Out of some 330,000 compounds screened, about 1,100 (0.33%) were called active. Many of the other results were omitted from the sample, so actives are more common in it than they were. Unmarked numbers belong to inactive results.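 The calls were made as follows: active = versus positive control, 20 µM dose yields 30% or more activation; inactive = the rest.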"}
{"assay": "IRE1-XBP1 pathway stimulators – cell-based, CHO-XBP1 luciferase reporter, luminescence, uHTS, primary screen (AID 463104);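 also: 100% = tunicamycin at 10 µg/mL and 0% = DMSO only wells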", "details": "IRE1-XBP1 UPR activation, at 20 µM, active compounds read high, percent of tunicamycin response, DMSO as zero", "method_in_brief": "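incubation = overnight seeding at 37 °C, 6 h compound treatment at 37 °C | assay system = CHO-XBP1 cells stably carrying IRE1-XBP1-driven luciferase reporter | input = 1000 cells per well | detection = luciferase luminescence | dosing = single point, 20 µM final compound, 1% DMSO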"}
{"smiles": "Cn1c2ccccc2c2c(C(=O)N3CCN(c4ccc(F)cc4)CC3)cn(C3CCCC3)c(=O)c21", "activation": "6.07%"}
{"smiles": "COC(=O)c1ccc(COc2ccc(/C=N/NC(=O)C(=O)Nc3ccc(OC)cc3)cc2OC)o1", "activation": "-0.77%"}
{"smiles": "Cc1ccc(OCC(=O)Nc2ccc(NC(=O)c3cccs3)cc2)c(C)c1", "activation": "10.1%"}
{"smiles": "CCCc1ccc(OCc2ccc(C(=O)N/N=C/c3cccc([N+](=O)[O-])c3)o2)c(OC)c1", "activation": "35.5% (active)"}
{"smiles": "CC1(C)Cc2ccccc2-c2nc(CN3CCOCC3)[nH]c(=O)c21", "activation": "2.37%"}
{"smiles": "COc1ccc(-c2cc(=O)oc3cc(OCC(=O)N(C)C4CCS(=O)(=O)C4)ccc23)cc1", "note": "(centres undefined)", "activation": "-1.57%"}
{"smiles": "Cc1nonc1NC(=O)CSc1nc2ccccc2cc1C#N", "activation": "-3.02%"}
{"smiles": "COc1ccc2sc(N(CCCN(C)C)C(=O)c3ccc(S(=O)(=O)N(C)C4CCCCC4)cc3)nc2c1", "activation": "1.32%"}
{"smiles": "CN(C)CCCN(C(=O)c1ccc(S(=O)(=O)N2CCCCCC2)cc1)c1nc2ccc(Br)cc2s1", "activation": "46.6% (active)"}
{"smiles": "Cc1ccc(Nc2nc(N)nc(CSc3nnc(C)s3)n2)cc1", "activation": "3.11%"}
{"smiles": "O=C(O)CCC(=O)NCc1ccc(C(=O)O)cc1", "activation": "-0.32%"}
{"smiles": "Cc1ccc(CSCCNC(=O)CN(c2ccc(F)cc2)S(C)(=O)=O)cc1", "activation": "-2.57%"}
{"smiles": "COc1ncnc2c1N=C1CC(C)(C)CC(N)=C1S2", "activation": "-0.91%"}
{"smiles": "CC(=NCc1ccc2c(c1)OCO2)C1=C(O)c2ccccc2C1=O", "activation": "1.05%"}
{"smiles": "COc1ccc(CN2C(CC(=O)Nc3cccnc3)c3ccc(C(F)(F)F)cc3S2(=O)=O)cc1", "note": "(centres undefined)", "activation": "-0.27%"}
{"smiles": "COc1ccc(C)cc1N(C)C(=O)c1coc(=O)c2ccccc12", "activation": "2.41%"}
{"smiles": "CCCC(=O)Nc1ccc(C(=O)N/N=C/c2ccc[nH]2)cc1", "activation": "-1.43%"}
{"smiles": "Cc1c(C(=O)Nc2ccccn2)oc2ccc(Br)cc12", "activation": "0.16%"}
{"smiles": "Cc1ccc(-c2nnc(-c3ccc(NC(=O)c4cccs4)cc3)o2)cc1", "activation": "198% (active)"}
{"smiles": "COc1cc(NC(=O)CSc2nnc3ccc(-c4ccncc4)nn23)cc(OC)c1", "activation": "4.51%"}
{"smiles": "CC(C)N(C(=O)[C@H]1C[C@H](CC(=O)NCCC2=CCCCC2)C(=O)N2CCc3c([nH]c4cc(CCC(=O)N(C)C)ccc34)[C@]12C)C(C)C", "activation": "-2.39%"}
{"smiles": "CCN(CC)CCn1c(/N=C/c2cc(Br)ccc2O)nc2ccccc21", "activation": "-2.54%"}
{"smiles": "CCCOc1cccc(C(=O)Nc2nnn(CCC)n2)c1", "activation": "0.81%"}
{"smiles": "Cc1ccc(-c2ccc(/C=C(\\C#N)C(N)=S)o2)c([N+](=O)[O-])c1", "activation": "-0.81%"}
{"smiles": "O=C(NC1CC1)c1ccc(-c2ccccc2)cc1", "activation": "0.87%"}
{"smiles": "COc1cccc(NC(=O)C(Sc2nnnn2C)c2ccccc2)c1", "note": "(centres undefined)", "activation": "-3.49%"}
{"smiles": "CCOC(=O)N1CCN(CC(=O)n2c(C)c(C)c3ccccc32)CC1", "activation": "1.59%"}
{"smiles": "Cc1cc(NC(=O)CSc2nc3cc(Cl)ccc3c(=O)n2Cc2ccco2)no1", "activation": "95.4% (active)"}
{"smiles": "CCOC(=O)c1c(NC(=O)CNC2CCCc3ccccc32)sc(C(N)=O)c1C", "note": "(centres undefined)", "activation": "39.6% (active)"}
{"smiles": "CC(=O)Nc1ccc(Nc2nc3c(S(=O)(=O)c4ccc(C)c(C)c4)nnn3c3ccccc23)cc1", "activation": "3.91%"}
{"smiles": "COC(=O)Cc1csc(/N=C/c2c(O)n(-c3cccc(C(F)(F)F)c3)c(=O)c3ccccc23)n1", "activation": "46.3% (active)"}
{"smiles": "CNC(=S)N/N=C/c1cn(Cc2ccc(C)cc2)c2ccccc12", "activation": "-0.8%"}
{"smiles": "O=C(Nc1ccc2nc3n(c(=O)c2c1)CCCC3)c1ccc(Cl)nc1", "activation": "2.35%"}
{"smiles": "Cc1ccc(S(=O)(=O)/N=C(/Nc2ccccn2)c2ccc(Cl)cc2)cc1", "activation": "1.88%"}
{"smiles": "Cc1ccc(-n2ncc3c2CC(C)(C)CC3NC(=O)CCc2cnn(C)c2)cc1", "note": "(centres undefined)", "activation": "-4.76%"}
{"smiles": "O=C(/C=C/c1ccc(N2CCOCC2)cc1)c1ccccc1", "activation": "2.92%"}
{"smiles": "C=CC[C@@H](CC(=O)N[C@@H](CO)Cc1ccccc1)C(=O)NCCOC(=O)[C@@H](CC=C)CC(=O)OC(C)(C)C", "activation": "-2.2%"}
{"smiles": "N#Cc1ccccc1NC(=O)COc1c(Br)cc(Br)c2cccnc12", "activation": "116% (active)"}
{"smiles": "Cc1csc(NC(=O)C2CCCN2C(=O)OCC(C)C)n1", "note": "(centres undefined)", "activation": "-2.24%"}
{"smiles": "CC(C)(C)OC(=O)C[C@@H]1C/C=C\\C[C@@H](CC(=O)N[C@H](CO)Cc2ccccc2)C(=O)NC[C@@H](c2ccccc2)OC1=O", "activation": "-1.85%"}
{"smiles": "CC(=O)Nc1ccccc1Sc1ccc2c3c(cccc13)C(=O)N(c1ccc(C)cc1)C2=O", "activation": "33.8% (active)"}
{"smiles": "COCCNC(=S)c1ccc(OC)cc1", "activation": "-1.99%"}
{"smiles": "Nc1ccc(OCC(O)C[n+]2ccc(CCS(=O)(=O)[O-])cc2)cc1", "note": "(centres undefined)", "activation": "-2.33%"}
{"smiles": "COc1ccc(S(=O)(=O)NCCc2cc3ccc(C)c(C)c3[nH]c2=O)cc1", "activation": "-3.05%"}
